Source: ChEMBL document CHEMBL1128452, “Pseudodipeptide inhibitors of protein farnesyltransferase” (J Med Chem, 1995)
Peptide text beside a SMILES is read from it. * marks the point of attachment. NHPhenethyl = c1ccc(CCN*)cc1

What was measured:
[1] = target: Protein farnesyltransferase (Bos taurus, UniProt P29702+P49355); assay: In vitro concentration required to reduce Farnesyltransferase catalyzed incorporation of [3H]FPP into recombinant Ha-Ras protein by 50%; assay type: protein-complex assay
Outline: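 Farnesyltransferase was purified from bovine brain and used at ca. 1 nM. It was incubated with compound, [³H]FPP and recombinant Harvey-Ras. Total protein was acid-precipitated and Ras-bound label counted by scintillation. IC50 is the concentration halving incorporation relative to a no-inhibitor control. Values are mean ± SEM of the stated number of determinations, or a single determination estimated reliable within 2-fold.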

[2] = test system: NIH3T3; assay: Highest nontoxic concentration for cultured NIH 3T3 cells assessed by MTT staining.; assay type: functional, Mus musculus
Outline: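 NIH 3T3 cells exposed to compound for 48 h. Viability read by MTT staining. The value reported is the highest concentration the cells tolerated without toxicity.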

[3] = target: Geranylgeranyl transferase type I (Bos taurus, UniProt P29702+Q5EAD5); assay: Inhibition of bovine Geranylgeranyl transferase type I; assay type: protein-complex assay

Structure (SMILES)	IC50 [1] [µM]	IC50 [3] [µM]	Cytotoxic endpoint [2] [µM]
CCC(C)[C@H](NC[C@@H](N)CS)C(=O)NCc1cccc(Cl)c1Cl (stereo partly specified)	0.023	6.8	5
CCC(C)[C@H](NC[C@@H](N)CS)C(=O)NCCC(C)C (stereo partly specified)	–	100	–
CCC(C)[C@H](NC[C@H](C)N)C(=O)NCCc1ccccc1 (stereo partly specified)	> 10	–	>100
CCC(C)[C@H](NC[C@@H](N)CS)C(=O)Nc1cccc(C)c1 (stereo partly specified)	0.046	6.2	25
CCC(C)[C@H](NC[C@@H](N)CS)C(=O)NCc1ccc(C)cc1C (stereo partly specified)	0.12	30	10
CCC(C)[C@H](NC[C@@H](N)CS)C(=O)NCc1ccc(Cl)cc1Cl (stereo partly specified)	0.097	10	10
CCC(C)[C@H](NC[C@@H](N)CS)C(=O)NCc1ccc(S(N)(=O)=O)cc1 (stereo partly specified)	0.4	21	100
CCC(C)[C@@H](CNCCc1ccccc1)NC[C@@H](N)CS (stereo partly specified)	–	–	10
CCC(C)[C@H](NC[C@@H](N)CS)C(=O)Nc1cccc(C)c1C (stereo partly specified)	0.04	8.2	10
CCC(C)[C@H](NC(=O)CCS)C(=O)NCCc1ccccc1 (stereo partly specified)	> 10	–	10
CCC(C)[C@H](NC[C@@H](N)CS)C(=O)Nc1ccc(C)cc1C (stereo partly specified)	0.06	–	5
CC[C@H](C)[C@H](NC(=O)[C@@H](N)CS)C(=O)NCCc1ccccc1 (H-Cys-Ile-NHPhenethyl)	1	–	>100

The next lines start with results.

IC50 [1] [µM]	IC50 [3] [µM]	Structure (SMILES)	Cytotoxic endpoint [2] [µM]
2	–	C[C@H](NC[C@@H](N)CS)C(=O)NCc1ccccc1	–
0.37	–	CCC(C)[C@H](NC[C@@H](N)CS)C(=O)NC(CO)Cc1ccccc1 (stereo partly specified)	–
0.66	–	CCC(C)[C@H](NC[C@@H](N)CS)C(=O)NCc1ccc(OC)cc1 (stereo partly specified)	50
9	–	CCC(C)[C@@H](CNCCc1ccccc1)NC(=O)[C@@H](N)CS (stereo partly specified)	–
0.6	–	CCC[C@H](NC[C@@H](N)CS)C(=O)NCc1ccccc1	–
1.1	–	CC[C@H](NC[C@@H](N)CS)C(=O)NCc1ccccc1	–
1	–	CCC(C)[C@H](NC[C@@H](N)CS)C(=O)NCc1cccc(C)c1 (stereo partly specified)	25
0.07	–	CCC(C)[C@H](NC[C@@H](N)CS)C(=O)Nc1ccccc1 (stereo partly specified)	–
0.707	–	CCC(C)[C@H](NC[C@@H](N)CS)C(=O)NCCc1ccccc1 (stereo partly specified)	10
0.45	86	CCC(C)[C@H](NC[C@@H](N)CS)C(=O)NCc1ccccc1 (stereo partly specified)	–
0.945	–	CCC(C)[C@H](NC[C@@H](N)CS)C(=O)N(C)Cc1ccccc1 (stereo partly specified)	–
1.3	–	CCCCN(Cc1ccccc1)C(=O)[C@@H](NC[C@@H](N)CS)C(C)CC (stereo partly specified)	–
0.9	–	CCCC[C@H](NC[C@@H](N)CS)C(=O)NCc1ccccc1	–
0.35	–	CCC(C)[C@H](NC[C@@H](N)CS)C(=O)NCCCc1ccccc1 (stereo partly specified)	–
